Sampled rows, rich in hits. Any-hit rate of the full collection: about 6.1%.
BB579 growth dn = reduces growth of yeast BB579 in restrictive medium; S. cerevisiae BB579 growth, OD615, 48 h; inhibition, % at 10 µM; 140,000 compounds, 0.51% hits; AID 804;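 active = inhibition above a set limit, 3 SD over the mean compound inhibition, cut at about 44% in these data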
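System: Saccharomyces cerevisiae DeaD strain BB579, replicative lifespan model yeast | Buffer or medium: Restrictive glucose-based CSMM-D medium | Times: 4 h preincubation and 48 h exposure at 30 °C | Detection: OD615 turbidity measurement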
RAM network inh = blocks the yeast RAM network | inhibition, % at 50 µM | S. cerevisiae dse1pr::URA3 reporter, 5-FOA growth OD615, 2 d; analog-sensitive cbk1-as2 kinase mutant strain | AID 868 | 190,000 compounds, 1.8% hits;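 active = inhibition above a set limit, 3 SD over mean compound inhibition, cut at about 8.4% in these data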;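 also: 0% = DMSO-only wells with no growth and 100% = 10 µM 1-NA-PP1 full growth; inhibition rescues growth on 5-FOA so higher OD means more RAM inhibition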
Measles CPE = protection of cells from measles virus. Measles virus-infected cells, CPE protection, absorbance. protection (pct of control), % at 4 µM. 140,000 compounds, 1.5% hits; in the data active = protection mostly above about 24%, no sharp cut-off; inactive = mostly below about 26%
WT yeast gro inh = growth inhibition of WT yeast, mitochondrial fusion screen; inhibition, % at 10 µM; mitochondrial fusion phenotypic screen, WT strain; 190,000 compounds, 2.1% hits; AID 1362; in the data active = inhibition above about 58%; tested in S. cerevisiae
Yeast life ext = yeast lifespan extension; AID 775; inhibition of the nicotinamide effect, % at 10 µM; 130,000 compounds, 0.68% hits; S. cerevisiae growth with nicotinamide, OD615; deaD strain in restrictive glucose medium;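 active = inhibition above a set limit, placed 3 SD over the median of all compounds, cut at about 26% in these data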;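 also: 0% = nicotinamide-treated wells and 100% = cells grown without nicotinamide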
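Assay system: engineered S. cerevisiae DeaD replicative-lifespan strain, galactose-grown log-phase cells; medium: restrictive CSMM-D dextrose medium; also added: nicotinamide, 1.5 mM, co-present with compound; schedule: 48 h compound exposure at 30 °C, humidified; detection: absorbance at 615 nm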
DAT uptake mod = modulates human dopamine transporter uptake under cocaine | B-score at 10 µM | AID 449768 | 110,000 compounds, 1.3% hits | Q01959 | LLC-PK1 hDAT cells, [14C]-dopamine uptake with cocaine IC80; actives deviate in either direction;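 active = Z score or B-score, a plate-position-corrected score, falls beyond the plate's 99.7% confidence bounds, in either direction; inactive = both scores lie inside the 99.7% bounds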;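 also: scored against the spread of the other compound wells on the same plate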
Target sequence (Q01959 whole entry, looked up): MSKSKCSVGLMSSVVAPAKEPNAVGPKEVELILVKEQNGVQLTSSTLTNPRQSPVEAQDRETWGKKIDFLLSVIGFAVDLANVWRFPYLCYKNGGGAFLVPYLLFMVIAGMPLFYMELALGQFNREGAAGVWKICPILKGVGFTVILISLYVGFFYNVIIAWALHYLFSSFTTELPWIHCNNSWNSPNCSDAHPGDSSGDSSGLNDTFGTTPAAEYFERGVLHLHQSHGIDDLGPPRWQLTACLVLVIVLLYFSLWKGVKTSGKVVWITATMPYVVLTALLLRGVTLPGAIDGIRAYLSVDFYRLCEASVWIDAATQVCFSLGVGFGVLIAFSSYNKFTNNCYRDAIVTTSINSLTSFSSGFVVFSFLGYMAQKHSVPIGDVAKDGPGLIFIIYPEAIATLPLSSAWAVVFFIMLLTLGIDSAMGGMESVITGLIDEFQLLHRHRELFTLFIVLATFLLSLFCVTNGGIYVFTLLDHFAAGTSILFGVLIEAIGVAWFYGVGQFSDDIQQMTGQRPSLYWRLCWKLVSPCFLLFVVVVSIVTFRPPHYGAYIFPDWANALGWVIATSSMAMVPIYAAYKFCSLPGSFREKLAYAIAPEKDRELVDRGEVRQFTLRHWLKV
Active calls of the source: *; nt = not tested or not shown.

SMILES	BB579 growth dn	RAM network inh	Measles CPE	WT yeast gro inh	Yeast life ext	DAT uptake mod
O=C(CN1CCOCC1)Nc1cccc(Cl)c1Cl	2	1	18	2	-9	-0.89
COc1ccc(C(=O)COC(=O)CCN2C(=O)[C@@H]3[C@H](C2=O)[C@@H]2C[C@H]3C(Br)C2Br)cc1 (stereo not given in full)	-4	2	3	5	3	nt
O=C(c1ccc([N+](=O)[O-])cc1)N1CCSC1c1ccccc1 (stereo not given)	0	2	24*	-1	-2	nt
Cc1cc(C=C2C(=O)c3ccccc3C2=O)c(C)n1-c1cccc(C(=O)O)c1	nt	8.8*	nt	6	nt	nt
C(=N/Nc1nc(-c2ccccc2)cc(-c2ccccc2)n1)/c1cccnc1	-40	-1	9	68*	-7	nt
COC/C=C/C1=CC2=CC(=O)C(C)(OC(=O)c3cnc4ccccc4n3)C(=O)C2=CN1C1CCCC1 (stereo not given)	nt	nt	nt	nt	nt	-2.3
Fc1ccc(-n2ncc3c(SCc4cccnc4)ncnc32)cc1	nt	0	nt	17	nt	nt
O=C(CCN1C(=O)c2ccccc2S1(=O)=O)Nc1nc2c(s1)CCCC2	-37	2	24*	7	-20	0.73
CCOC(=O)C1(CCc2ccccc2)CCN(C(=O)CN2CCOC2=O)CC1	nt	1	nt	3	nt	nt
Cc1nc2cc(C(=O)OCC(=O)NC34CC5CC(CC(C5)C3)C4)ccc2n1-c1ccccc1	-37	3	6	59*	-3	nt
COc1ccc(O[C@H]2C=C[C@@H](c3ccccc3)O[C@@H]2COC(=O)CC/C(C)=N/O[C@@H](C)c2cn([C@H](CO)Cc3ccccc3)nn2)cc1	-60	11*	12	0	3	0.23
COc1ccc(C2C(C#N)=C(C)NC3=C2S(=O)(=O)c2ccccc23)cc1 (stereo not given)	-4	1	3	58*	nt	0.25
O=C(Nc1ccc(Cl)c(Cl)c1)OCc1cccnc1	-25	0	5	79*	-16	-1.8
O=C(COc1ccc2ccccc2c1)Nc1cccc(C(=O)Nc2ccccc2C(=O)O)c1	-35	5	15	-19	64*	nt
Cc1ccc(SCCNC(=S)Nc2cc(C)ccc2C)cc1	8	8.9*	6	75*	-13	1.3
CCC(=O)Nc1ccc(Br)c(Cl)c1	-16	0	3	91*	-24	nt
COc1nc(N(CC(N)=O)S(=O)(=O)c2ccccc2)nc(C)c1Cl	-11	3	29*	-2	nt	-0.91
CC(=O)NNC(=S)NC(=O)c1ccc(C)cc1	nt	-1	nt	41	nt	nt
COc1ccc(-c2cc(-c3ccc(Br)cc3)nc3ncnn23)cc1OC	-30	1	8	10	-10	1.1
CCc1ccc(N(C(=O)c2csnn2)C(C(=O)NCc2ccccc2)c2ccco2)cc1 (stereo not given)	-8	2	35*	-11	-9	0.17
CCOC(=O)C(C)n1nc(/C=C/c2ccccc2)ccc1=O (stereo not given)	-54	1	88*	-2	-26	-0.38
Cc1ccc(NC(=O)c2c(O)c3ccccc3n(C)c2=O)nc1	-62	0	11	8	10	-0.29
O=C1c2c(O)cc(O)cc2O[C@@]12c1c(cc(O)c3c1O[C@H](c1ccc(O)cc1)[C@@H](O)C3)O[C@@H]2c1ccc(O)cc1	-35	2	6	-18	-2	2.2*
CCSc1nc(N)nc(-c2cccs2)c1C#N	84*	-2	26	8	-18	-0.16
CCOc1ccc(NC(=S)NCCCc2ccccc2)cc1	nt	3	nt	70*	nt	nt
SMILES	BB579 growth dn	RAM network inh	Measles CPE	WT yeast gro inh	Yeast life ext	DAT uptake mod
COc1ccc(-n2c(SCC#N)nnc2-c2ccc(NS(=O)(=O)c3ccc(C)cc3)cc2)cc1	-43	8.5*	4	10	-5	0.48
CCS(=O)(=O)NCC(c1ccco1)N1CCN(c2ccc(F)cc2)CC1 (stereo not given)	-35	1	2	-23	5	nt
CCn1cc([N+](=O)[O-])c(C(=O)N2N=C(c3ccc(Cl)c(Cl)c3)CC2c2ccccc2O)n1 (stereo not given)	nt	4	nt	0	nt	nt
CC(=O)Nc1ccc(S(=O)(=O)Nc2nc3ccccc3nc2N2CCCC2)cc1	-30	0	3	28	-18	-0.46
Cc1nc2ccccn2c1-c1csc(NCc2ccco2)n1	-52	0	7	6	-7	-0.42
O=C(NC12CC3CC(CC(C3)C1)C2)N(Cc1ccccc1)Cc1ccncc1	nt	0	nt	11	nt	nt
NC1=NC[C@H](Cc2ccccc2)N1CCc1cccc(F)c1	nt	nt	nt	nt	nt	0.6
O=C1NC(c2ccc(Cl)c([N+](=O)[O-])c2)Nc2ccccc21 (stereo not given)	nt	2	nt	8	nt	nt
Cc1cccc(-n2c(CCc3ccccc3)nnc2SCC(=O)c2ccccc2)c1	-62	4	3	68*	11	nt
O=C(/C=C/c1ccccc1[N+](=O)[O-])c1ccccc1Br	nt	1	nt	69*	nt	nt
C=CCn1c(=O)c2c3c(sc2n2c(Nc4ccc(C(=O)OCC)cc4)nnc12)CCCC3	-84	8.5*	1	7	5	-0.54
COc1cccc(-c2ccc(=O)n(CC(=O)Nc3cc4c(cc3NC(C)=O)OCCO4)n2)c1	-53	2	5	-1	-7	0.45
COCCNC(=O)CCc1nnc(C2(c3ccc(Cl)cc3)CCC2)o1	nt	0	nt	4	nt	nt
COc1ccc(OC)c(-c2csc(N(C)C(=O)Cc3ccccc3)n2)c1	nt	9.8*	nt	11	nt	nt
O=C(c1ccco1)N(Cc1ccc([N+](=O)[O-])cc1)c1ccc(Br)cc1	-37	8.4*	7	31	3	2.9*
O=C(Nc1ncc(Cl)cc1Cl)c1c(F)cccc1Cl	nt	3	nt	-22	nt	nt
CCOC(=O)N1CCN(CC(O)COCCC23CC4CC(CC(C4)C2)C3)CC1 (stereo not given)	-1	-1	5	60*	-13	0.0038
COc1ccc(C(=O)COC(=O)CCN2C(=O)C3C4CC(C(Br)C4Br)C3C2=O)cc1 (stereo not given)	-49	1	nt	11	-2	-2.3*
O=C(NCc1ccccn1)c1cc(-c2ccc(-c3ccccc3)cc2)nc2ccccc12	-21	2	50*	20	1	nt
CC(=O)Nc1ccc(-c2nnc(SCC(=O)c3ccc4c(c3)Cc3ccccc3-4)n2C)cc1	-36	2	8	nt	-8	-0.45
NC(=O)COC(=O)c1ccccc1Nc1ccc(SC(F)F)cc1	9	-1	7	41	-4	nt
O=C(CN(Cc1ccccc1Cl)C(=O)c1ccc(CN2CCOCC2)o1)NCC1CCCO1 (stereo not given)	-28	0	21	13	-11	1.3
CC1=CS(=O)(=O)CC1Sc1nc2ccccc2[nH]1 (stereo not given)	-59	1	4	9	68*	-1.2
Cc1ccc(N2C(=O)C3C(C2=O)N2C(c4cccs4)C4C(=O)N(c5ccc(C)cc5)C(=O)C4N2C3c2cccs2)cc1 (stereo not given)	-11	8.6*	10	-11	1	nt

Screens as filed in PubChem.
